Reference: ChEMBL document CHEMBL4266051, “Diterpenoids from Euphorbia dulcis with Potassium Ion Channel Inhibitory Activity with Selective G Protein-Activated Inwardly Rectifying Ion Channel (GIRK) Blocking Effect” (J Nat Prod, 2018)

Columns and labels:
Assay type in all cases: cell-based
hERG (KCNH2) [1] = target: T1, hERG (KCNH2) (Homo sapiens, UniProt Q12809); experiment: Inhibition of human ERG expressed in HEK293 cells at 10 uM by automated patch clamp method relative to control; conditions: HEK293 cells that express hERG
[2] = target: T2, Kir3.1/Kir3.4 (Homo sapiens) (UniProt P48549+P48544); experiment: Inhibition of GIRK-1/4 channel (unknown origin) expressed in HEK293 cells at 10 uM by automated patch clamp method relative to control
Summary of the method: (§1)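 HEK-293 cells stably expressing GIRK1/4 (Kir3.1/3.4) K+ channels; whole-cell currents recorded by automated patch clamp. Compounds screened at 1 and 10 μM, two or three cells per condition. Current values corrected using the current measured in K+-free external solution as baseline. Inhibition expressed as % of GIRK current; mean ± SEM, n = 2–3.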

[3] = target: T2, Kir3.1/Kir3.4 (Homo sapiens); experiment: Inhibition of GIRK-1/4 channel (unknown origin) expressed in HEK293 cells at 1 uM by automated patch clamp method relative to control; summary of the method: as §1
[4] = target: T2, Kir3.1/Kir3.4 (Homo sapiens); experiment: (§2) Inhibition of GIRK-1/4 channel (unknown origin) expressed in HEK293 cells by automated patch clamp method
Summary of the method: (§3)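 Whole-cell currents by automated patch clamp in HEK-293 cells stably expressing GIRK1/4 (Kir3.1/3.4). Screening at 1 and 10 μM on two or three cells. Concentration-response at four concentrations (0.3, 1, 3, 10 μM) on five or six cells, used for IC50. Currents corrected to the K+-free external solution as baseline. Means ± SEM.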

Kir3.1/Kir3.4 = target: T3, Kir3.1/Kir3.4 (Homo sapiens, UniProt P48544+P48549); experiment: as §2; summary of the method: as §3
T3 sequence (P48549 whole entry): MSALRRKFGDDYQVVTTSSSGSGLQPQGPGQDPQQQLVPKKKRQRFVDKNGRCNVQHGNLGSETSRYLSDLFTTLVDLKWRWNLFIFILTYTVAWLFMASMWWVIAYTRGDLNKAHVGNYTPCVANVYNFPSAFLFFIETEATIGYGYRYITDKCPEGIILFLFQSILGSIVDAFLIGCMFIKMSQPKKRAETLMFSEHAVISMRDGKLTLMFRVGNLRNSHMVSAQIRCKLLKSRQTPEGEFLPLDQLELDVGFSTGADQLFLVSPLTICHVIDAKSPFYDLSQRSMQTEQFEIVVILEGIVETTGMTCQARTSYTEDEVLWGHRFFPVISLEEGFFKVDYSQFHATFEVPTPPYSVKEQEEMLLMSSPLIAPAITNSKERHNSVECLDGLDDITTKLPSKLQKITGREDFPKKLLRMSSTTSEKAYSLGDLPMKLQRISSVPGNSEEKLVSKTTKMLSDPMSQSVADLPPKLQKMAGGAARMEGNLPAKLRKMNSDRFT
T3 sequence (P48544 whole entry): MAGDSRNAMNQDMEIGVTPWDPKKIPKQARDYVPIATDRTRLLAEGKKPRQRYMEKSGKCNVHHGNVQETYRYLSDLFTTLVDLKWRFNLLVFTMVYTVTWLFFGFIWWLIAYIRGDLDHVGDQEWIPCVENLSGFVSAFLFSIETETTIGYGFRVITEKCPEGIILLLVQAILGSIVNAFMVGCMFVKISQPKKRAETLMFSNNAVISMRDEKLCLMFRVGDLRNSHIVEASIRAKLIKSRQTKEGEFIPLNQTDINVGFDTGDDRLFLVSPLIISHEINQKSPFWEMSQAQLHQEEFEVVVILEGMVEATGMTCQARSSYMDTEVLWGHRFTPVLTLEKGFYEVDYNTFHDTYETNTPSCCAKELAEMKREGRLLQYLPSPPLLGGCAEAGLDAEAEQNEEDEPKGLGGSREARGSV

hERG (KCNH2) [5] = target: T1, hERG (KCNH2); experiment: Inhibition of human ERG expressed in HEK293 cells at 1 uM by automated patch clamp method relative to control; conditions: HEK293 cells that express hERG
Summary of the method: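 Automated whole-cell patch clamp in HEK-293 cells stably transfected with hERG (Kv11.1) cDNA. Increasing concentrations (1 and 10 μM) applied, two cells each. Current amplitude inhibition expressed as %, means ± SEM. 10 μM amitriptyline used as reference blocker.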

T1 sequence (Q12809 whole entry): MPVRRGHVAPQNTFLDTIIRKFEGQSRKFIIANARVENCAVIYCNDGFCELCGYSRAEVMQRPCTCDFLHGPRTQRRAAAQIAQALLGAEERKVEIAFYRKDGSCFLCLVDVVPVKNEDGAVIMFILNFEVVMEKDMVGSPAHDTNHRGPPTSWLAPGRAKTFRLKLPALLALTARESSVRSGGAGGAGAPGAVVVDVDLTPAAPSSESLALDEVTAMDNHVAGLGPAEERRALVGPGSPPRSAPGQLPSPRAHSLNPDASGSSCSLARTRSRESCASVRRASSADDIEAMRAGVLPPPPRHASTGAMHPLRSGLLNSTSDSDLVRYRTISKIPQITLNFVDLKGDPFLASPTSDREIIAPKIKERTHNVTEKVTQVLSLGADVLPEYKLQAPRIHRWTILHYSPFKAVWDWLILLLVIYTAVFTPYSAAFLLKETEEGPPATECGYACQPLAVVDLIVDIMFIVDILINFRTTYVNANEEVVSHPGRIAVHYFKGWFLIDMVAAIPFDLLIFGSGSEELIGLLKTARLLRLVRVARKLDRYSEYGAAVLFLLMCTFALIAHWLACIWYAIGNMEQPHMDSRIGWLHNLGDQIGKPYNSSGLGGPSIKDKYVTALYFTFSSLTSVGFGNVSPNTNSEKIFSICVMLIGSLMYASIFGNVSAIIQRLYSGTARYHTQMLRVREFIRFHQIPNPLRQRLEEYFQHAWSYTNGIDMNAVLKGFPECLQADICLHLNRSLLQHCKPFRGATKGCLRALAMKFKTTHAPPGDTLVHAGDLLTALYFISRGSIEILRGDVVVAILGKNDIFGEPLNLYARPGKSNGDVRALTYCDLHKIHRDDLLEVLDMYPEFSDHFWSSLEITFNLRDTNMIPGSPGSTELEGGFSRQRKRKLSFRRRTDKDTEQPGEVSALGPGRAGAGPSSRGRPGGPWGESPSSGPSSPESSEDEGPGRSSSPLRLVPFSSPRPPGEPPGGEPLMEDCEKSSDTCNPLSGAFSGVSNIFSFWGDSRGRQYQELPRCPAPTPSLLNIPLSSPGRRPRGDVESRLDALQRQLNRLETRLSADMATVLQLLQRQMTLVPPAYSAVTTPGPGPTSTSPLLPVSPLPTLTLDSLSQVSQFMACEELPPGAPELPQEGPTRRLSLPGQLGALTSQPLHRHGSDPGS

Structure (SMILES) | inhibition [2] | inhibition [3] | inhibition at 10 µM (hERG (KCNH2) [1]) | inhibition [4] | IC50 (Kir3.1/Kir3.4) | inhibition at 1 µM (hERG (KCNH2) [5])
C/C=C(\C)C(=O)O[C@H]1/C(C)=C/[C@H]2[C@@H](OC(=O)c3ccccc3)[C@@H](C)C[C@]2(O)[C@@H](OC(C)=O)[C@@H](C)/C=C/C(C)(C)[C@H](OC(C)=O)[C@H]1OC(C)=O | 85% | 38.5% | 24.4% | Dose-dependent effect | 1.6 µM | 6.5%
C/C=C(/C)C(=O)OCC1(C)[C@H]2[C@@H]3C=C(C)[C@@H](O)[C@]4(O)[C@@H](OC(=O)/C(C)=C\C)C(C)=C[C@]4(C3=O)[C@H](C)C[C@H]21 (stereo partly specified) | 80.4% | 43.9% | 55.4% | Dose-dependent effect | 1.45 µM | 11.2%
C/C=C(/C)C(=O)OCC1(C)[C@H]2[C@@H]3C=C(COC(C)=O)[C@@H](O)[C@]4(O)[C@@H](OC(=O)/C(C)=C\C)C(C)=C[C@]4(C3=O)[C@H](C)C[C@H]21 (stereo partly specified) | 45.1% | 16.4% |  |  |  | 
CC(=O)O[C@@H]1[C@@H](O)[C@@H](OC(C)=O)/C(C)=C/[C@H]2[C@@H](OC(=O)c3ccccc3)[C@@H](C)C[C@]2(O)[C@@H](OC(C)=O)[C@@H](C)/C=C/C1(C)C | 26.8% | 16% |  |  |  | 
C/C=C(\C)C(=O)O[C@H]1[C@@H](C)/C=C/C(C)(C)[C@H](OC(C)=O)[C@@H](OC(C)=O)[C@@H](O)/C(C)=C/[C@H]2[C@@H](OC(=O)c3ccccc3)[C@@H](C)C[C@@]21O | 60.8% | 15.3% |  |  |  | 
CCCNCC(O)COc1ccccc1C(=O)CCc1ccccc1 (stereo unspecified) |  | 60.6 to 94.2% |  |  |  | 
CC(=O)O[C@@H]1C[C@@H](OC(C)=O)C(C)(C)/C=C/[C@H](C)[C@H](OC(C)=O)[C@@]2(O)C[C@H](C)[C@H](OC(=O)c3ccccc3)[C@@H]2/C=C/1C [EUPHORNIN] | 78.7% | 31.1% | 19% | Dose-dependent effect | 2.63 µM | 3.3%
CC(=O)O[C@@H]1[C@@H](OC(C)=O)C(C)(C)/C=C/[C@H](C)[C@H](OC(C)=O)[C@@]2(O)C[C@H](C)[C@H](OC(=O)c3ccccc3)[C@@H]2/C=C(\C)[C@@H]1O | 66.6% | 16.8% |  |  |  | 
C/C=C(\C)C(=O)O[C@H]1/C(C)=C/[C@H]2[C@@H](OC(=O)c3ccccc3)[C@@H](C)C[C@]2(O)[C@@H](OC(=O)/C(C)=C/C)[C@@H](C)/C=C/C(C)(C)[C@H](OC(C)=O)[C@H]1OC(C)=O | 35.7% | 23.5% |  |  |  | 
CC(=O)O[C@@H]1[C@@H](OC(C)=O)C(C)(C)/C=C/[C@H](C)[C@H](O)[C@@]2(OC(C)=O)C[C@H](C)[C@H](OC(=O)c3ccccc3)[C@@H]2/C=C(\C)[C@@H]1OC(C)=O | 66% | 27.2% | 22.7% | Dose-dependent effect | 3.4 µM | 11.2%
C/C=C(\C)C(=O)O[C@@H]1C[C@@H](OC(C)=O)C(C)(C)/C=C/[C@H](C)[C@H](OC(C)=O)[C@@]2(O)C[C@H](C)[C@H](OC(=O)c3ccccc3)[C@@H]2/C=C/1C | 88.7% | 35.5% | 24.9% | Dose-dependent effect | 1.31 µM | 10.8%
C/C=C(/C)C(=O)O[C@H]1C(C)=C[C@@]23C(=O)[C@@H](C=C(C)[C@@H](O)[C@]12O)[C@H]1[C@@H](C[C@H]3C)C1(C)C | 52.3% | 23.8% | 7.9% | Dose-dependent effect | 12.1 µM | 1.8%

Second part, led by results:

inhibition [2] | inhibition [3] | Structure (SMILES) | inhibition at 10 µM (hERG (KCNH2) [1]) | inhibition [4] | IC50 (Kir3.1/Kir3.4) | inhibition at 1 µM (hERG (KCNH2) [5])
23.7% | 22.2% | C=C1CC[C@@H](OC(=O)/C=C/c2ccccc2)C(C)(C)/C=C/[C@H](C)C(=O)[C@@]2(O)C[C@H](C)[C@H](OC(=O)/C=C/c3ccccc3)[C@@H]2[C@H]1OC(C)=O |  |  |  | 
25.7% | 15.7% | CC(=O)O[C@H]1[C@@H](C)/C=C/C(C)(C)[C@H](O)[C@@H](O)[C@@H](O)/C(C)=C/[C@H]2[C@@H](OC(=O)c3ccccc3)[C@@H](C)C[C@@]21O |  |  |  | 
23.5% | 11.2% | CC(=O)O[C@H]1/C(C)=C/[C@H]2[C@@H](OC(=O)c3ccccc3)[C@@H](C)C[C@]2(O)[C@@H](OC(C)=O)[C@@H](C)/C=C/C(C)(C)[C@H](O)[C@H]1O |  |  |  | 
28.6% | 17.7% | CC(=O)OCC(=O)O[C@@H]1[C@H]2[C@@H](OC(=O)c3ccccc3)[C@@H](C)C[C@]2(O)[C@@H](OC(C)=O)[C@]2(C)C[C@@]1(OC(C)=O)C[C@H]1C(=O)C(C)(C)C[C@@H]12 |  |  |  | 
83.4% | 33.8% | CC(=O)O[C@@H]1[C@@H](OC(C)=O)C(C)(C)/C=C/[C@H](C)[C@H](OC(C)=O)[C@@]2(O)C[C@H](C)[C@H](OC(=O)c3ccccc3)[C@@H]2/C=C(\C)[C@@H]1OC(C)=O | 24% | Dose-dependent effect | 1.69 µM | 13.2%
